MEKK2mut PB1 HTS: signal of MEK5 binding to mutant human MEKK2 PB1 domain; bead flow cytometry, Alexa488-MEK5 binding to MEKK2 mutant; percent response, % at 10 µM; hit rate 0.35% among 290,000; AID 1530; in the data active = percent response above about 24%, passing the limit was not always enough
MEKK3 PB1 HTS: raises or lowers MEK5 binding to the human MEKK3 PB1 domain | bead-based flow cytometry, Alexa488-MEK5 binding to MEKK3; actives lie on both sides; 0 = blocked by unlabeled MEK5, 100 = vehicle | hit rate 1.4% among 290,000 | binding response (% of control), % at 10 µM;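 active = binding response more than 3 SD above or below the average of its plate-row segment, actives on both sides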;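 note: Alexa488 bead fluorescence after subtracting the streptavidin-only scavenger bead signal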
Target sequence (Q99759 whole entry, looked up, the tested form may be a part): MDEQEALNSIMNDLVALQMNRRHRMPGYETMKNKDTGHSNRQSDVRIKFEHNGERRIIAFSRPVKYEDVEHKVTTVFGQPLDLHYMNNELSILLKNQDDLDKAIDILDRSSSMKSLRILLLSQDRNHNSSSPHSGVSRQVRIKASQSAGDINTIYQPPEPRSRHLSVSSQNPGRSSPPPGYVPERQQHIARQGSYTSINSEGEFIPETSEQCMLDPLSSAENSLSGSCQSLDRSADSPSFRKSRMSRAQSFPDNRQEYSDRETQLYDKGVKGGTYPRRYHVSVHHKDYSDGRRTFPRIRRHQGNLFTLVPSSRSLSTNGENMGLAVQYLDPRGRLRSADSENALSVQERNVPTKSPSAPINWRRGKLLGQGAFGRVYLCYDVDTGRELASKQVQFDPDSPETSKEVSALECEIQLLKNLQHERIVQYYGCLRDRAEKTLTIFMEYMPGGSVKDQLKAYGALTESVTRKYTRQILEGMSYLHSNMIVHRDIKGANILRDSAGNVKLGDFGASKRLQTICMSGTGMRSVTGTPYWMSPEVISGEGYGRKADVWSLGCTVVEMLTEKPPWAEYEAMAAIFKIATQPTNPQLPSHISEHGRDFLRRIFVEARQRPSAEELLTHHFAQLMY
MEKK2wt PB1 HTS: raises or lowers MEK5 binding to wildtype human MEKK2 PB1 domain; Q9Y2U5; bead flow cytometry, Alexa488-MEK5 binding to MEKK2 WT; actives lie on both sides; binding response (% of control), % at 10 µM; hit rate 1.1% among 290,000; AID 1531; in the data active = binding response below about 67% or above about 130%
ABCB1 inh: inhibitors of human ABCB1 transporter, ABCG2 counter-screen. P08183. CCRF-Adr cells, JC-1 efflux, flow cytometry. inhibition, % at 6.6 µM. hit rate 0.067% among 190,000. AID 1326; in the data active = inhibition above about 40%;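 note: 0% = vehicle and 100% = reference inhibitor; higher value means more JC-1 retained so stronger ABCB1 efflux block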
ABCG2 block: inhibitors of human ABCG2 transporter, ABCB1 counter-screen; hit rate 0.1% among 190,000; IgMXP3 cells, JC-1 efflux, flow cytometry; AID 1325; inhibition, % at 6.6 µM;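 active = inhibition above 80%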;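 note: 0% = DMSO and 100% = nicardipine control wells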
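Test system: ABCG2 IgMXP3 and barcoded ABCB1 CCRF-Adr cell mix; Schedule: cells with compound and JC-1, 10 min at 25 °C, rotating, no wash; Technique: flow cytometry of retained JC-1 fluorescence; Measure: % inhibition of efflux relative to nicardipine and DMSO; Controls: nicardipine high and DMSO low controls.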
MEKK2wt confirm: raises or lowers MEK5 binding to wildtype human MEKK2, retest | AID 1892 | binding response (% of control), % at 10 µM | hit rate 2.4% among 5,900 | shares compounds with MEKK3 PB1 HTS | bead flow cytometry, Alexa488-MEK5 binding to MEKK2 WT; actives lie on both sides; in the data active = binding response below about 16% or above about 210%; inactive = in between
MEKK2mut confirm: signal of MEK5 binding to mutant human MEKK2, retest. shares compounds with MEKK3 PB1 HTS. bead flow cytometry, Alexa488-MEK5 binding to MEKK2 mutant. hit rate 2% among 5,900. percent response, % at 10 µM; in the data active = percent response mostly above about 71%, no sharp cut-off; inactive = mostly below about 38%;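 note: higher means compound restores mutant binding toward wildtype level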
MEKK3 confirm: confirmation of inhibitors of MEK5 binding to human MEKK3. shares compounds with MEKK3 PB1 HTS. bead flow cytometry, Alexa488-MEK5 binding to MEKK3; hits give low values. binding response (% of control), % at 10 µM. hit rate 1.8% among 5,900. AID 1894;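 active = binding response below 72% of control, or above a set upper limit, though filed actives all read lower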;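 note: 100% = DMSO only wells and 0% = binding blocked by excess unlabeled MEK5; lower values mean stronger disruption of MEK5 binding to MEKK3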
* = called active by the depositor; [ ] = remark or other dose. Rows were chosen to be rich in hits. Some 2.3% of all compounds tested hit in one or more screens of this group.

O=C(CNC(=S)NC(=O)c1ccc(F)cc1)c1ccccc1 was read as MEKK2mut PB1 HTS 2, MEKK3 PB1 HTS 136*, MEKK2wt PB1 HTS 107, ABCB1 inh 0, ABCG2 block 3, MEKK2wt confirm 103, MEKK2mut confirm -2 and MEKK3 confirm 101.
`NC(=O)NC(=O)C(Nc1ccc(N2CCCCC2)cc1)c1ccccc1` (configuration not stated) gave MEKK2mut PB1 HTS 5, MEKK3 PB1 HTS 95 and MEKK2wt PB1 HTS 94.
For CC(=O)c1ccc(N2CCN(C(=S)NCc3ccco3)CC2)cc1 the results were MEKK2mut PB1 HTS -16, MEKK3 PB1 HTS 46*[inhibitor], MEKK2wt PB1 HTS 53, ABCB1 inh 0, ABCG2 block 0, MEKK2wt confirm 93, MEKK2mut confirm -27 and MEKK3 confirm 92.
Screening CCN1CCN(C(=O)C(=O)c2cn(CC(=O)N3CCCC3)c3ccccc23)CC1 returned MEKK2mut PB1 HTS -4, MEKK3 PB1 HTS 99 and MEKK2wt PB1 HTS 100.
`CN1CCN(c2ccc(Cl)cc2NC(=O)/C=C/c2cccc(F)c2)CC1` gave MEKK2mut PB1 HTS 18, MEKK3 PB1 HTS 103, MEKK2wt PB1 HTS 149*, ABCB1 inh 3, ABCG2 block 2, MEKK2wt confirm 151, MEKK2mut confirm 37 and MEKK3 confirm 106.
Screening S=C(Nc1ccccc1)Nc1cc(Cl)ccc1Oc1ccccc1 returned MEKK2mut PB1 HTS 7, MEKK3 PB1 HTS 123*, MEKK2wt PB1 HTS 120, ABCB1 inh 0, ABCG2 block 1, MEKK2wt confirm 97, MEKK2mut confirm -4 and MEKK3 confirm 97.
Screening COCC(COS(N)(=O)=O)Cc1ccccc1 (configuration not stated) returned MEKK2mut PB1 HTS 4, MEKK3 PB1 HTS 105, MEKK2wt PB1 HTS 139*, MEKK2wt confirm 107, MEKK2mut confirm 7 and MEKK3 confirm 108.
For COc1ccc(Nc2nc3ccccc3nc2C)cc1 the results were MEKK2mut PB1 HTS -16, MEKK3 PB1 HTS 2.0*[inhibitor], MEKK2wt PB1 HTS 3.0*[inhibitor], ABCB1 inh -3, ABCG2 block -3, MEKK2wt confirm 96, MEKK2mut confirm -3 and MEKK3 confirm 97.
Screening CCNc1ccc(Br)cc(C(=O)/C=C/c2c(Cl)cccc2Cl)c1=O returned MEKK2mut PB1 HTS 2, MEKK3 PB1 HTS 82, MEKK2wt PB1 HTS 47*[inhibitor], ABCB1 inh 0, ABCG2 block -1, MEKK2wt confirm 80, MEKK2mut confirm -11 and MEKK3 confirm 95.
Screening CCNC(=O)CSc1nc2cc([N+](=O)[O-])ccc2n1-c1cccc(C(F)(F)F)c1 returned MEKK2mut PB1 HTS 20, MEKK3 PB1 HTS 105, MEKK2wt PB1 HTS 119, ABCB1 inh 4 and ABCG2 block 56.
C/C(=N\NC(=O)CNC(=O)c1cccs1)c1ccc(Cl)c(Cl)c1 was read as MEKK2mut PB1 HTS 0, MEKK3 PB1 HTS 102 and MEKK2wt PB1 HTS 100.
Screening CCOC(=O)C(=Cc1ccc(F)cc1)C(=O)OCC returned MEKK2mut PB1 HTS 33*, MEKK3 PB1 HTS 114, MEKK2wt PB1 HTS 121, ABCB1 inh 0, ABCG2 block 3, MEKK2wt confirm 101, MEKK2mut confirm 0 and MEKK3 confirm 105.
For COC(=O)c1ccc(/C=C2/SC(=S)N(CCC(=O)NCCCN3CCOCC3)C2=O)cc1 the results were MEKK2mut PB1 HTS 3, MEKK3 PB1 HTS 101 and MEKK2wt PB1 HTS 97.
Screening O=C1CC(c2ccc3c(c2)OCCO3)Oc2ccc([N+](=O)[O-])cc21 (configuration not stated) returned MEKK2mut PB1 HTS 17, MEKK3 PB1 HTS 109, MEKK2wt PB1 HTS 134*, MEKK2wt confirm 93, MEKK2mut confirm -27 and MEKK3 confirm 95.
For CC1CCCN(CCCNS(=O)(=O)c2ccc3c(c2)CCN3C(=O)C2CC2)C1 (configuration not stated) the results were MEKK2mut PB1 HTS -3, MEKK3 PB1 HTS 100 and MEKK2wt PB1 HTS 100.
Clc1ccc(OCCCCN2CCCCC2)cc1 was read as MEKK2mut PB1 HTS 2, MEKK3 PB1 HTS 101 and MEKK2wt PB1 HTS 106.
Cc1ccc(-c2nc3sc4c(c3c(=O)n2N)CCCC4)cc1 was read as MEKK2mut PB1 HTS -28, MEKK3 PB1 HTS 56*[inhibitor], MEKK2wt PB1 HTS 66, ABCB1 inh 1, ABCG2 block 4, MEKK2wt confirm 106, MEKK2mut confirm -2 and MEKK3 confirm 99.

Assay outcomes as filed in PubChem.
